Screening data from PubChem.
Only some compounds are listed: those with a hit (about 2.6% of all), similar ones and a draw of the others.
Vif inh: HIV Vif self-association inhibitors, primary screen, imaging, HEK293T, single point. HEK293T cells, Vif self-association by quenched fluorescence, 24 h. actives 0.35% (n = 340,000). inhibition, % at 7.49 µM; in the data active means inhibition above about 50%, passing the limit was not always enough
FN deposition inh: inhibitors of fibronectin matrix deposition, primary screen, AH1F cells, Alexa488-fibronectin fluorescence, plate reader; actives 0.086% (n = 350,000); inhibition, % at 12.6 µM; AH1F fibroblasts, overnight;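 active means mean inhibition across replicates of 30% or more, regardless of how many single replicates reach that level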;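 further: positive control wells lacked labelled fibronectin entirely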
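material = AH1F fibroblast monolayer depositing Alexa488-labelled fibronectin into matrix | amount = 10000 AH1F cells/well | buffer or medium = DMEM plus 2% serum, read in PBS | incubation = 1 h cell adhesion before compound, then overnight fibronectin incubation | detection = fluorescence at 485 nm excitation, 525 nm emission | evaluation = percent inhibition as loss of matrix-bound fibronectin fluorescence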
HIV Env fusion: inhibitors of HIV-1 Env-driven cell-cell fusion, primary screen, HeLa-JRFL effector, CEM21 target cells, luciferase. actives 1.1% (n = 360,000). inhibition, % at 12.3 µM. AID 651610, 2012;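 active means mean replicate inhibition score of at least 50 and every replicate individually at or above 50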;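 further: 0% = plate neutral controls and 100% = maraviroc near 300 nM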
miR-122 sensor: miR-122 Renilla sensor signal increase in Huh7, primary screen, miR-122 inhibitor project, cell-based, single point, plate reader. Huh7 miR-122 Renilla luciferase sensor, 48 h; neutral wells = 0, positive control = 100. activation (reporter increase), % at 12.5 µM. actives 0.3% (n = 340,000). AID 602342, 2012;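 active means mean replicate activation score at least 90 and every replicate individually at or above 90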;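 further: higher luciferase means less miR-122 activity so hits act as miR-122 inhibitors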
S100A4 inh HTS: inhibitors of S100A4-myosin IIA peptide binding, primary screen, biochemical, fluorescence polarization, TAMRA-MyoIIA peptide; Protein S100-A4 (Homo sapiens), P26447; inhibition, % at 10.7 µM; actives 0.14% (n = 360,000); AID 652163, 2013;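 active means mean inhibition of at least 70% across replicates, with every replicate also reaching that level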
Target sequence (P26447 whole entry, looked up): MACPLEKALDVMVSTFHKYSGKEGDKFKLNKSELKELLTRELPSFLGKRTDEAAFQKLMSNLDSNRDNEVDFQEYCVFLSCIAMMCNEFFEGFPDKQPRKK
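System – human S100A4 monomer protein, biochemical binding assay · Buffer or medium – Calcium-containing HEPES buffer, pH 7.2 · Timing – 5 min between mix addition and reading · Also added – TAMRA-labelled myosin IIA heavy-chain peptide probe, 5 nM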
Ecoli rRNA inh: reduced GFP signal of wild-type E. coli, primary screen, bacterial rRNA inhibitor project, GFP/RFP fluorescence, OD600, single point. E. coli WT GFP vs humanized-ribosome RFP mutants, 24 h; active compounds read low; DMSO median 0, no signal -100. GFP signal change (wild-type ribosome), % (no concentration beside the values). actives 1.6% (n = 350,000). AID 720706, 2013;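 active means significant combined selectivity score with lowered wild-type GFP, culture density cut under 30%, mutant RFP and density less affected; inactive means any of these conditions unmet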
An asterisk follows results filed as active; i = inactive; ? = inconclusive; / = not tested or not shown; [ ] = dose if it differs, or a comment.

SMILES	Vif inh	FN deposition inh	HIV Env fusion	miR-122 sensor	S100A4 inh HTS	Ecoli rRNA inh
COc1ccc(OC)c(NC(=O)COc2ccc3c(c2)CCC3)c1	?	-3	70*	/	2	-14
COc1ccc(C[C@@H]2CCn3nncc3COCCCNC2=O)cc1	/	-5	/	/	/	5
O=C(Cc1ccc(Cl)cc1Cl)Nc1ccncc1	-6	/	73*	4	4	-25*
CC(=O)c1ccc(NC(=O)c2cc(CC(C)C)nc3ccccc23)cc1	12	5	58*	1	-1	6
C[C@@H]1CN([C@H](C)CO)C(=O)c2cc(C#CC3CC3)cnc2O[C@H]1CN(C)S(=O)(=O)c1cccc(F)c1	/	/	13[16.7 µM]	3[16.7 µM]	-3	-1
Cc1ccc(S(=O)(=O)N2CCCCC2)cc1NC(=O)CSc1ncccn1	54*	-11	/	/	11	6
Cn1cnc(CCNC(=O)C[C@@H]2CC[C@H]3[C@@H](COC[C@@H](O)CN3C(=O)C3CC3)O2)c1	/	-12	/	2[16.7 µM]	81*	3
COc1cc(CN2CC(=O)N(c3ccccc3Cl)C2=S)cc(OC)c1OC	-6	8	14	/	-7	-18*
CC(=O)Nc1cccc(-n2nnc(SCC(=O)c3ccccc3)n2)c1	-4	-5	-27	6	-8	-36*
COc1ccc2c3c(cccc13)C(=O)CC2	6	-10	11	/	166*	82
COCCN(Cc1cc2cc(C)ccc2n2nnnc12)C(=S)Nc1ccc(C)cc1	6	0	-3	-2	1	20
C[C@@H]1CN([C@@H](C)CO)C(=O)c2cccc(NS(=O)(=O)c3ccc(F)cc3)c2O[C@H]1CN(C)Cc1ccc(C(F)(F)F)cc1	/	/	-13[16.7 µM]	26[16.7 µM]	13	1
CCOC(=O)N1CCC(NC(=O)c2cc3c(-c4cccc(OC)c4)nn(C)c3s2)CC1	/	/	/	-1	/	/
NNc1nc2c(F)cc(F)cc2s1	2	6	-39	-2	-4	-25*
COc1ccccc1C(=O)Oc1ccc2c(c1)O/C(=C\c1ccncc1)C2=O	11	0	16	/	-1	10
COc1cccc(S(=O)(=O)N2CCCCN3[C@@H](CO)[C@H](c4ccc(C#CCC(C)C)cc4)[C@@H]3C2)c1	/	11	/	7[16.7 µM]	-1	-18
Cc1ccc(N(C)C(=O)CCS(=O)(=O)c2cc3c(cc2Cl)NC(=O)CO3)cc1	/	5	-11	7	-1	-3
COc1ccc(C2C(C(N)=O)=C(C)Nc3nc(-c4cccc(Cl)c4)nn32)cc1OC (stereo unspecified)	2	28	58*	-9	/	/
Clc1ccccc1OCc1nnc(-c2ccccc2Br)o1	-14	/	/	5	/	/
COc1ccc(S(=O)(=O)Nc2ccc3c(c2)CC(=O)N([C@@H](C)CO)C[C@@H](C)[C@@H](CN(C)S(=O)(=O)c2ccc(OC)cc2)O3)cc1	/	/	0[16.7 µM]	5[16.7 µM]	4	-1
COc1ccccc1C(=O)Nc1ccc2c(c1)C(=O)N(C)[C@H]1CC[C@H](CC(=O)NCc3ccc(Cl)c(Cl)c3)O[C@H]1CO2	/	2	/	308*[16.7 µM]	9	-4
O=C(NCc1cccs1)c1cccc(S(=O)(=O)N2CCCCC2)c1	-7	-7	44	37	/	/
Cc1ccc(C(=O)N2CCN(c3ncnc4c(C)csc34)CC2)cc1	-7	0	-6	-5	-4	-17
O=S(=O)(N[C@@H]1CC[C@@H](CCn2cc(-c3cccc(F)c3)nn2)O[C@@H]1CO)c1ccc(Cl)cc1	/	/	-2[16.7 µM]	/	24	-1
NC(=O)c1nnsc1Sc1c(C(N)=O)nnn1-c1cccc(N)c1	2	0	28	-5	-9	-27*
